Calls of active or inactive are those of the source.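 The calls were made as follows, unless noted: active = a full or partial loss of lipid-probe fluorescence in the fish gall bladder, intestine or both, judged by eye; inactive = no fluorescence loss, or compound toxic to the fish.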
Legend:
[1] = inhibitors of TNFa-induced NFkB p65 translocation, primary screen, imaging, HUVEC, MLSMR starter and 10KST1 sets (AID 438;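 active = inhibition above 20% together with a positive visual image hit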;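 also: compound added about 3h40 before a 20 min TNFalpha stimulation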;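 as to inhibition: signal is the nuclear over cytoplasmic p65 intensity ratio per well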); details: HUVEC TNFa-induced p65 nuclear translocation; cell count: measured here: nuclei count (cytotoxicity indicator), at 2.08 µM; inhibition: at 2 µM, stronger effect = higher value, 0% TNFa-plus-vehicle, 100% no-TNFa wells
[2] = inhibitors of E-selectin induction by TNFa, primary screen, imaging, HUVEC, immunofluorescence, MLSMR starter and 10KST1 sets (AID 487;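 active = visually confirmed hit in the image check and inhibition above 20%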;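 as to inhibition: signal is fraction of cell area covered by stained E-selectin grains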;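 as to nuclei count: 100% = median nuclei count of all wells on the same plate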); details: HUVEC TNFalpha-induced E-selectin immunofluorescence imaging, at 2 µM; inhibition: stronger effect = higher value; nuclei count: measured here: cell number, toxicity
[3] = DUSP6 inhibitors restoring Erk phosphorylation by chemical complementation, primary imaging in DUSP6-transfected HeLa (AID 609;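 active = compounds giving at least 50% inhibition in the cell-based MKP-3 phosphatase rescue imaging test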;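 as to inhibition: phospho-Erk level distribution per well compared with pooled transfected vehicle control wells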); details: HeLa MKP-3 transfected, phospho-Erk imaging KS statistic, at 10 µM, cells stimulated with TPA for 15 min
[4] = biological target: Dual specificity protein phosphatase 6 (Homo sapiens) (UniProt Q16828); assay: as above; details: HeLa MKP-3 transfected, phospho-Erk imaging KS statistic; at 10 µM; stronger effect = higher value; cells stimulated with TPA for 15 min
[5] = biological target: Voltage-gated potassium channel subunit beta-2 (Rattus norvegicus) (UniProt P62483); assay: KvBeta enzyme negative modulators, primary screen, biochemical, NADPH fluorescence (AID 622;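 active = fluorescence slope higher than the sample average by over 3 SD, cut at about -0.22 in these data, passing the limit was not always enough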;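 also: slope of raw intensity against log time taken from 70 to 1610 s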); details: recombinant KvBeta, 4-cyanobenzaldehyde reduction, at 10 µM, stronger effect = higher value
[6] = biological target: Voltage-gated potassium channel subunit beta-2 (Rattus norvegicus) (UniProt P62483); assay: KvBeta positive modulators, primary screen, biochemical, NADPH fluorescence (AID 623;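 active = NADPH fluorescence slope more negative than the mean of all samples by about 3 SD, 99.7% confidence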;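 also: fluorescence intensity change per second fitted from 20 to 320 s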); details: Recombinant KvBeta, NADPH fluorescence decrease slope, 10 min; at 10 µM; stronger effect = lower value
[7] = biological target: Muscarinic acetylcholine receptor M4 (Homo sapiens) (UniProt P08173); assay: compounds altering M4/GIRK thallium flux, either direction, primary screen, M4 allosteric agonist project, cell-based, HEK293 M4/GIRK, BTC-AM (AID 625;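 active = fluorescence slope after compound addition differing from the mean of all tested samples at 99.7% confidence, mostly higher but some lower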;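 also: thallium influx through GIRK channels coupled to M4 in HEK293 cells with BTC-AM dye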); details: at 10 µM, actives lie on both sides
Outline: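 Material – HEK293 cells with M4 receptor and GIRK channels · Buffer or medium – pH 7.3 thallium assay buffer · Doses – one dose, 10 µM final · Timing – cells overnight at 37 °C, BTC-AM loading 1 h, reads 2 min total · Measured by – kinetic fluorescence with BTC-AM dye · Controls – carbachol and DMSO controls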

[8] = inhibitors of larval lipid processing in zebrafish, primary screen, whole organism, PED6 fluorescence, gall bladder and intestine (AID 686); details: Zebrafish larvae PED6 lipid processing, fluorescence scoring; screened at 20 µM (by protocol);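 also: larvae 5 to 7 days old with five fish per well; signal comes from phospholipase A2 cleavage of quenched PED6 carried via bile; overnight exposure to compound and PED6 before scoring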
Outline: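 system = live zebrafish larvae aged 5-7 days, whole organism | probe or stimulus = ingested quenched lipid PED6 at 100 nM | doses = 20 µM single dose | timing = overnight exposure | detection = fluorescence microscopy with visual scoring of gall bladder and intestine | read-out = visual per-well fluorescence inhibition score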

[9] = inhibitors of Chlamydomonas gravitaxis, primary screen, whole organism, Chlamydomonas reinhardtii, WT vs cilia-less mutant, absorbance, 96-well (AID 463189;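 active = inhibition at or above 50% relative to wild type and mutant plate controls; inactive = inhibition below 50%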;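 also: 0% = wild type cc124 cells in DMSO and 100% = ciliumless bld1 mutant cells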); details: OD600 absorbance, 2 days, at 10 µM, stronger effect = higher value
[10] = measured here: cell density z-score
[11] = measured here: nuclear c-Myc green intensity z-score
[12] = measured here: nuclear pErk red intensity z-score, stronger effect = higher value

Dual specificity protein phosphatase 6 (Homo sapiens), sequence (Q16828 whole entry, looked up): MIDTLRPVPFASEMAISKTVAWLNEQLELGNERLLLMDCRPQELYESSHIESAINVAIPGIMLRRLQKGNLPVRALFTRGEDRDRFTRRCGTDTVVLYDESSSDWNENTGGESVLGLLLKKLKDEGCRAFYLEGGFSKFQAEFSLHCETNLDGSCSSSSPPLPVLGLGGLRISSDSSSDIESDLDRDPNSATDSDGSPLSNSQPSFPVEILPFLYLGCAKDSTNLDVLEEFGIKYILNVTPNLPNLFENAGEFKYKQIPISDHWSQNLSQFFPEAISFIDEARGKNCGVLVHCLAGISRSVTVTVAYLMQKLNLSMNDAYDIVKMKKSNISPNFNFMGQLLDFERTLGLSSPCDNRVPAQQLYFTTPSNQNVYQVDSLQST
Muscarinic acetylcholine receptor M4 (Homo sapiens), sequence (P08173 whole entry, looked up): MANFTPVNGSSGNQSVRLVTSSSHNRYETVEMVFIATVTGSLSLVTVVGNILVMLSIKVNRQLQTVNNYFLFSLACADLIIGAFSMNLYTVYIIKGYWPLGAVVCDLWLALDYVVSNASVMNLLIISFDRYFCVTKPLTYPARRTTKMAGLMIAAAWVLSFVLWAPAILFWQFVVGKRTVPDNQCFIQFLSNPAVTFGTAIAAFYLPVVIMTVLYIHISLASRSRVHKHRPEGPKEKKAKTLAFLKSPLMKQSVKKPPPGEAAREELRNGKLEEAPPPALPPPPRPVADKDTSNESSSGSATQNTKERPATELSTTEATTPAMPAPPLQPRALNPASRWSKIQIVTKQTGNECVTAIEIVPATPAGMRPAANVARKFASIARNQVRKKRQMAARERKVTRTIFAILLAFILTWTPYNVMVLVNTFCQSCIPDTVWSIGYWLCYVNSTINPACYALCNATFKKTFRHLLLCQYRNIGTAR
Voltage-gated potassium channel subunit beta-2 (Rattus norvegicus), sequence (P62483 whole entry, looked up): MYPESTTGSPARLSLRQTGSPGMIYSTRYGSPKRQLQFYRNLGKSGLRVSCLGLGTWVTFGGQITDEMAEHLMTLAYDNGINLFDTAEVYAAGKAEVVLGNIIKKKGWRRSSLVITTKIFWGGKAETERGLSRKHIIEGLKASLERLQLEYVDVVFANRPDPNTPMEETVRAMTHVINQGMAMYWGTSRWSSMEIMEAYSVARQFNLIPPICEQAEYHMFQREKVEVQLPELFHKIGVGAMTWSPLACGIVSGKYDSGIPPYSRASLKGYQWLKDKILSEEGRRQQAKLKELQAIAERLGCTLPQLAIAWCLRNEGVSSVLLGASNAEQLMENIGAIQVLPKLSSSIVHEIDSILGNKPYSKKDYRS

SMILES	cell count [1]	inhibition [1]	inhibition [2]	nuclei count [2] [%]	z-score [3, 10]	z-score [3, 11]	z-score [3, 12]	inhibition [4]	fluorescence slope [5]	NADPH fluorescence slope [6]	fluorescence slope [7]	outcome [8]	inhibition [9]
C=CCOc1ccc(/C(O)=C2/C(=O)C(=O)N(CCCN3CCOCC3)C2c2ccc(OC)cc2)cc1 (centres undefined)	409	-10.2% (inactive)	-115% (inactive)	131	0.861	-1.19	0.613	14% (inactive)	-0.455 (inactive)	-0.000145 (inactive)	0.00475 (inactive)	inactive	25.3% (inactive)
CCCc1nc2n[nH]c(N)c2c2c1CCCC2	478	-12.3% (inactive)	-64.3% (inactive)	118	-0.479	-0.89	-1.19	-2.09% (inactive)	-0.48 (inactive)	-0.000102 (inactive)	0.00548 (inactive)	inactive	-1.38% (inactive)
CCOc1ccc(S(=O)(=O)NC(C)(C)C)cc1-c1nc2c(C(C)(C)C)nn(C)c2c(=O)[nH]1	654	-6.1% (inactive)	-8.5% (inactive)	99.3	2.17	-1.88	-0.971	31.4% (inactive)	-0.462 (inactive)	-5.9e-05 (inactive)	0.0055 (inactive)	inactive	88.4% (active)
Cc1ccc(N2CC(C(=O)Nc3ccc(N(C)C)cc3)CC2=O)cc1C (centres undefined)	477	-7.1% (inactive)	-76.8% (inactive)	107	-1.37	0.307	1.15	-1.98% (inactive)	-0.411 (inactive)	-9.5e-07 (inactive)	0.00461 (inactive)	inactive	-1.65% (inactive)
C=CCOn1c(=O)c(-c2ccc(OC)cc2)[n+]([O-])c2ccccc21	586	-10.1% (inactive)	-77.9% (inactive)	148	0.271	0.00215	-0.813	13.9% (inactive)	-0.416 (inactive)	-5.2e-05 (inactive)	0.00502 (inactive)	inactive	19.7% (inactive)
C=CCNc1nc(NCc2ccccc2)c(C#N)c2c1CN(C)CC2	592	-6.3% (inactive)	-14.9% (inactive)	156	0.516	-0.0927	0.356	-2.09% (inactive)	-0.407 (inactive)	-5.5e-05 (inactive)	0.00402 (inactive)	inactive	21.1% (inactive)
CC1(C)Cc2c(c(-c3ccccc3Cl)[nH]c(=O)c2C#N)CO1	591	5.7% (inactive)	-106% (inactive)	134	0.999	-0.743	0.0604	11.9% (inactive)	-0.384 (inactive)	-2.7e-05 (inactive)	0.00508 (inactive)	inactive	20.5% (inactive)
CSc1nc2sc3c(c2c2nnnn12)CCC3	594	-5.2% (inactive)	-73% (inactive)	143	-0.0727	0.543	0.37	1.63% (inactive)	-0.441 (inactive)	-0.000113 (inactive)	0.00506 (inactive)	inactive	17.9% (inactive)
Cc1ccc(N2C(=O)c3sc4nnc(C)c(=O)n4c3C2=O)cc1	637	1.3% (inactive)	-129% (inactive)	144	0.278	1.58	-1.15	-7.86% (inactive)	-0.478 (inactive)	-4e-05 (inactive)	0.00581 (inactive)	inactive	2.4% (inactive)
Cc1cc(=O)n2[nH]c(N3C(=O)CCC3=O)nc2n1	527	-1.3% (inactive)	47.3% (inactive)	172	-0.749	-0.115	1.44	-5.95% (inactive)	-0.397 (inactive)	-2.7e-05 (inactive)	0.00594 (inactive)	inactive	4.51% (inactive)
COc1ccc(C2/C(=C(\O)c3ccc4c(c3)OCCO4)C(=O)C(=O)N2CCCN(C)C)cc1 (centres undefined)	368	-2.4% (inactive)	-14.3% (inactive)	131	-2.04	0.887	-0.106	3.56% (inactive)	-0.506 (inactive)	-3.1e-05 (inactive)	0.00537 (inactive)	inactive	-13.1% (inactive)
O=C(/C=N/O)NCCCN1CCOCC1	682	-11.2% (inactive)	3.2% (inactive)	168	-1.5	-0.495	2.77	-15.1% (inactive)	-0.477 (inactive)	-7.4e-05 (inactive)	0.00666 (inactive)	inactive	5.9% (inactive)
CC1(C(=O)CSc2ncn[nH]2)CCC(=O)O1 (centres undefined)	643	19.2% (inactive)	21.4% (inactive)	93.2	-1.6	1.61	0.596	7.21% (inactive)	-0.544 (inactive)	-5.7e-05 (inactive)	0.00624 (inactive)	inactive	29.1% (inactive)
